ChEMBL document CHEMBL4152188, “Design, synthesis and biological evaluation of C(4) substituted monobactams as antibacterial agents against multidrug-resistant Gram-negative bacteria” (Eur J Med Chem, 2018)
In brackets after ≈: the same amount, converted by molar mass.

Tests used:
[1] = Elimination half life in human liver microsomes at 0.1 uM pre-incubated with compound followed by NADPH addition and measured after 60 mins by LC-MS/MS analysis; type: ADME, microsome; conditions: read-out: beta t1/2
[2] = Intrinsic clearance in human liver microsomes assessed per g protein at 0.1 uM pre-incubated with compound followed by NADPH addition and measured after 60 mins by LC-MS/MS analysis; type: ADME, microsome; conditions: 1 h
Summary of the method: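 Liver microsomes, 0.33 mg/mL microsomal protein, with an NADP+-regenerating system. Test article at 0.1 µM, incubated at 37°C. Samples were taken at 0, 7, 17, 30 and 60 min, and parent compound was measured by MS. Half-life, intrinsic clearance (ml/min/g protein) and MF (%) are derived from parent loss.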

Klebsiella pneumoniae [3] = assay: Selectivity index, ratio of MIC for against KPC-2 producing Klebsiella pneumoniae isolate 209735 to MIC for against KPC-2 producing Klebsiella pneumoniae isolate 209735 in presence of BPL; type: functional
Escherichia coli [4] = assay: Selectivity index, ratio of MIC for against extended-spectrum beta-lactamase producing Escherichia coli isolate 208687 to MIC for extended-spectrum beta-lactamase producing Escherichia coli isolate 208687 in presence of BPL; type: functional
Escherichia coli [5] = assay: Antibacterial activity against extended-spectrum beta-lactamase producing Escherichia coli isolate 212648 after 18 hrs in presence of BPL by CLSI broth microdilution method; type: functional; conditions: isolate 212648, 18 h
Summary of the method: (§1)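 CLSI broth microdilution against clinical isolates (ESBL E. coli, KPC-2 MDR K. pneumoniae, IMP-4 MDR P. aeruginosa; five per species). Iron limitation: Mueller-Hinton broth supplemented with 16 mg/liter 2,2'-bipyridyl to complex iron and induce iron uptake systems. Read-out: MIC.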

Pseudomonas aeruginosa [6] = assay: Selectivity index, ratio of MIC for against IMP-4 producing Pseudomonas aeruginosa isolate 212886 to MIC for against IMP-4 producing Pseudomonas aeruginosa isolate 212886 in presence of BPL; type: functional
Klebsiella pneumoniae [7] = assay: Antibacterial activity against KPC-2 producing Klebsiella pneumoniae isolate 209632 after 18 hrs by CLSI broth microdilution method; type: functional; conditions: isolate 209632, 18 h
Pseudomonas aeruginosa [8] = assay: Antibacterial activity against IMP-4 producing Pseudomonas aeruginosa isolate 209471 after 18 hrs by CLSI broth microdilution method; type: functional; conditions: isolate 209471, 18 h
Pseudomonas aeruginosa [9] = assay: Antibacterial activity against IMP-4 producing Pseudomonas aeruginosa isolate 208247 after 18 hrs by CLSI broth microdilution method; type: functional; conditions: isolate 208247, 18 h
Klebsiella pneumoniae [10] = assay: Antibacterial activity against KPC-2 producing Klebsiella pneumoniae isolate 209735 after 18 hrs in presence of BPL by CLSI broth microdilution method; type: functional; conditions: isolate 209735, 18 h; summary of the method: as §1
Klebsiella pneumoniae [11] = assay: Antibacterial activity against KPC-2 producing Klebsiella pneumoniae isolate 212232 after 18 hrs by CLSI broth microdilution method; type: functional; conditions: isolate 212232, 18 h
Escherichia coli [12] = assay: Antibacterial activity against Escherichia coli isolate 210737 after 18 hrs in presence of BPL by CLSI broth microdilution method; type: functional; conditions: isolate 210737, 18 h; summary of the method: as §1
Pseudomonas aeruginosa [13] = assay: Antibacterial activity against IMP-4 producing Pseudomonas aeruginosa isolate 209321 after 18 hrs in presence of BPL by CLSI broth microdilution method; type: functional; conditions: isolate 209321, 18 h; summary of the method: as §1
[14] = Metabolic bioavailability in human liver microsomes at 0.1 uM pre-incubated with compound followed by NADPH addition and measured after 60 mins by LC-MS/MS analysis; type: ADME, microsome
Klebsiella pneumoniae [15] = assay: Selectivity index, ratio of MIC for against KPC-2 producing Klebsiella pneumoniae isolate 212423 to MIC for against KPC-2 producing Klebsiella pneumoniae isolate 212423 in presence of BPL; type: functional
Klebsiella pneumoniae [16] = assay: Antibacterial activity against KPC-2 producing Klebsiella pneumoniae isolate 212423 after 18 hrs by CLSI broth microdilution method; type: functional; conditions: isolate 212423, 18 h
Escherichia coli [17] = assay: Antibacterial activity against extended-spectrum beta-lactamase producing Escherichia coli isolate 106342 after 18 hrs by CLSI broth microdilution method; type: functional; conditions: isolate 106342, 18 h

Row | half-life at 0.1 µM [1] [h] | CLint [2] [mL/min/g] | MIC (Escherichia coli [5]) [µg/mL] | MIC (Klebsiella pneumoniae [7]) [µg/mL] | MIC (Pseudomonas aeruginosa [8]) [µg/mL] | MIC (Pseudomonas aeruginosa [9]) [µg/mL] | MIC (Klebsiella pneumoniae [10]) [µg/mL] | MIC (Klebsiella pneumoniae [11]) [µg/mL] | MIC (Escherichia coli [12]) [µg/mL] | MIC (Pseudomonas aeruginosa [13]) [µg/mL] | Fh at 1 h, 0.1 µM [14] [%] | MIC (Klebsiella pneumoniae [16]) [µg/mL] | MIC (Escherichia coli [17]) [µg/mL] | Structure (SMILES) | Selectivity Index (Klebsiella pneumoniae [3]) | Selectivity Index (Escherichia coli [4]) | Selectivity Index (Pseudomonas aeruginosa [6]) | Selectivity Index (Klebsiella pneumoniae [15])
1 | 2.93 | 11.9 | 0.25 | 8 (≈ 13.6 µM) | 8 (≈ 13.6 µM) | 4 (≈ 6.78 µM) | 8 | 1 (≈ 1.7 µM) | 0.25 | 4 | 62.2 | 1 (≈ 1.7 µM) | 0.5 (≈ 0.848 µM) | CC(C)C(O/N=C(\C(=O)N[C@@H]1C(=O)N(S(=O)(=O)O)[C@@H]1COC(N)=O)c1csc(N)n1)c1cc(=O)c(O)cn1O (stereo partly drawn) | 4 | 2 | 1 | 2
2 | 4.52 | 7.76 | 0.5 | 2 (≈ 3.51 µM) | 16 (≈ 28 µM) | 16 (≈ 28 µM) | 0.25 | 1 (≈ 1.75 µM) | 0.06 | 8 | 71.6 | 2 (≈ 3.51 µM) | 0.5 (≈ 0.876 µM) | CC(C)C(O/N=C(\C(=O)N[C@@H]1C(=O)N(S(=O)(=O)O)C12CCCC2)c1csc(N)n1)c1cc(=O)c(O)cn1O (stereo partly drawn) | 8 | 2 | 2 | 4
3 | 3.15 | 11.1 | 0.25 | 4 (≈ 7.08 µM) | 8 (≈ 14.2 µM) | 8 (≈ 14.2 µM) | 8 | 2 (≈ 3.54 µM) | 0.25 | 8 | 63.9 | 0.5 (≈ 0.885 µM) | 1 (≈ 1.77 µM) | CC(C)C(O/N=C(\C(=O)N[C@@H]1C(=O)N(S(=O)(=O)O)[C@@H]1CCl)c1csc(N)n1)c1cc(=O)c(O)cn1O (stereo partly drawn) | 4 | 2 | 1 | 1
4 | 1.33 | 26.2 | 8 | 2 (≈ 2.61 µM) | 8 (≈ 10.4 µM) | 4 (≈ 5.22 µM) | 0.25 | 2 (≈ 2.61 µM) | 8 | 4 | 42.8 | 2 (≈ 2.61 µM) | 16 (≈ 20.9 µM) | CC(C)C(O/N=C(\C(=O)N[C@@H]1C(=O)N(S(=O)(=O)O)[C@@H]1Cn1cc(COCc2cc(=O)c(O)cn2O)nn1)c1csc(N)n1)c1cc(=O)c(O)cn1O (stereo partly drawn) | 8 | 16 | 4 | 8
